Blank lines part the entries; values can stand above or below the compound they belong to. Calls of active or inactive are those of the source. The rule behind the calls is not given here.
Key:
Bacteria [1] = test: Inhibition of bacterial metallo-beta-lactamase L1 expressed in Escherichia coli BL21 (DE3) at 20 uM using cefazolin as substrate preincubated for 30 mins followed by substrate addition relative to control
Bacteria [2] = test: Inhibition of bacterial metallo-beta-lactamase L1 expressed in Escherichia coli BL21 (DE3) assessed as decrease in cefazolin MIC at 16 ug/ml after 16 hrs by broth macrodilution method relative to control
Method in brief: (§1)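 E. coli BL21(DE3) carrying pET26b-L1 was grown overnight in Mueller-Hinton broth at 37 °C, pelleted and resuspended to OD600 0.1. MICs were determined by CLSI broth macrodilution after at least 16 h at 37 °C, taking the lowest concentration with no visible growth. Triplicates in at least two independent experiments; highest MIC reported.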

Bacteria [3] = test: Inhibition of bacterial metallo-beta-lactamase ImiS expressed in Escherichia coli BL21 (DE3) at 20 uM using imipenem as substrate preincubated for 30 mins followed by substrate addition
Bacteria [4] = test: Inhibition of bacterial metallo-beta-lactamase NDM1 expressed in Escherichia coli BL21 (DE3) at 20 uM using cefazolin as substrate preincubated for 30 mins followed by substrate addition
Escherichia coli = test: Potentiation of cefazolin-mediated antibacterial activity against Escherichia coli BL21(DE3) assessed as cefazolin MIC at 16 ug/ml after 16 hrs by broth macrodilution method (reference value: 4 ug/ml); assay type: functional; method in brief: as §1
[5] = Inhibition of bacterial metallo-beta-lactamase L1 expressed in Escherichia coli BL21 (DE3) using cefazolin as substrate preincubated for 30 mins followed by substrate addition; design: species or system Bacteria
Method in brief: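 IC50 measured at 25 °C with 50 µM cefazolin and inhibitor varied over 0.01–2 µM, after 30 min enzyme–inhibitor pre-incubation. Compounds were dissolved in DMSO and diluted in 30 mM Tris pH 7.0, with final DMSO below 0.1%.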

Bacteria [6] = test: Inhibition of bacterial metallo-beta-lactamase L1 expressed in Escherichia coli BL21 (DE3) assessed as cefazolin MIC at 16 ug/ml after 16 hrs by broth macrodilution method (reference value: 32 ug/ml); method in brief: as §1
[7] = Drug level assessed as bacterial metallo-beta-lactamase L1-mediated compound formation treated with 2-(((4-Chlorobenzoyl)methionyl)thio)acetic acid by HPLC method; assay type: ADME; conditions: bacteria
Method in brief: (§2)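 L1-mediated hydrolysis of thioester followed by HPLC under IC50 assay conditions, on a C18 column (150 × 4.6 mm, 5 µm) at 1.0 mL/min.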

Bacteria [8] = test: Binding affinity to bacterial metallo-beta-lactamase L1 expressed in Escherichia coli BL21 (DE3) treated with 2-(((4-Chlorobenzoyl)methionyl)thio)acetic acid at 2 to 10 mM after 1 hr by STD NMR method
Method in brief: (§3)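 1H STD-NMR at 300 MHz on-resonance and 2000 MHz off-resonance saturation. Total saturation time 1.5 s, relaxation delay 2.5 s. Samples were run in D2O with 5% DMSO-d6 and 150 mM NaCl at pH 7.5, after 1 h pre-incubation. Compound came from 100 mM stock in DMSO-d6.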

[9] = Retention time of compound by HPLC method; assay type: physicochemical; method in brief: as §2
Bacteria [10] = test: Binding affinity to bacterial metallo-beta-lactamase L1 expressed in Escherichia coli BL21 (DE3) assessed as change in entropy by ITC method
L929 = test: Cytotoxicity against mouse L929 cells up to 200 uM after 48 hrs by CCK8 assay; assay type: cell-based; conditions: l929, 48 h
[11] = Stability in Tris buffer at pH 6 to 8.5 measured every 2 hrs for 24 hrs by UV-Vis spectroscopic analysis; assay type: physicochemical; conditions: pH 6, 24 h
Method in brief: (§4)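 Thioester in Tris buffer at pH 6.0, 7.0 or 8.5, or at pH 7.0 with increasing L1 concentration. Absorbance at 245 nm was recorded every 2 h over 24 h.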

Bacteria [12] = test: Binding affinity to bacterial metallo-beta-lactamase L1 expressed in Escherichia coli BL21 (DE3) assessed as change in enthalpy by ITC method
[13] = Drug metabolism assessed as bacterial metallo-beta-lactamase L1-mediated hydrolysis measured every 2 hrs for 24 hrs by UV-Vis spectroscopic analysis; assay type: ADME; conditions: bacteria; method in brief: as §4
Bacteria [14] = test: Binding affinity to bacterial metallo-beta-lactamase L1 expressed in Escherichia coli BL21 (DE3) assessed as change in gibbs free energy by ITC method
[15] = Binding affinity to bacterial metallo-beta-lactamase L1 expressed in Escherichia coli BL21 (DE3) by ITC method; design: species or system Bacteria
Bacteria [16] = test: Binding affinity to bacterial metallo-beta-lactamase L1 expressed in Escherichia coli BL21 (DE3) at 2 to 10 mM after 1 hr by STD NMR method; method in brief: as §3

SMILES: O=C(O)CSC(=O)[C@H](Cc1c[nH]c2ccccc12)NC(=O)c1cccc(Br)c1
inhibition (Bacteria [1]): 90 to 95% | fold change (FC) (Bacteria [2]): 2 to 4 | inhibition (Bacteria [3]): inactive | inhibition (Bacteria [4]): inactive | MIC (Escherichia coli): 4 mg/L | IC50 [5]: 0.62 µM | MIC (Bacteria [6]): 16 mg/L

SMILES: O=C(O)CSC(=O)[C@H](Cc1c[nH]c2ccccc12)NC(=O)c1cccc([N+](=O)[O-])c1
inhibition (Bacteria [1]): 90 to 95% | fold change (FC) (Bacteria [2]): 2 to 4 | inhibition (Bacteria [3]): inactive | inhibition (Bacteria [4]): inactive | MIC (Escherichia coli): 4 mg/L | IC50 [5]: 0.8 µM | MIC (Bacteria [6]): 16 mg/L

SMILES: O=C(O)CSC(=O)[C@H](Cc1c[nH]c2ccccc12)NC(=O)c1ccc(F)cc1
inhibition (Bacteria [1]): 90 to 95% | fold change (FC) (Bacteria [2]): 2 to 4 | inhibition (Bacteria [3]): inactive | inhibition (Bacteria [4]): inactive | MIC (Escherichia coli): 4 mg/L | IC50 [5]: 0.75 µM | MIC (Bacteria [6]): 16 mg/L

SMILES: CSCC[C@H](NC(=O)c1ccc(Cl)cc1)C(=O)O
Drug metabolism [7]: Metabolite_Detected | Activity (Bacteria [8]): Active | Retention_time [9]: 4.2 min

SMILES: O=C(O)CSC(=O)[C@H](Cc1c[nH]c2ccccc12)NC(=O)c1ccc([N+](=O)[O-])cc1
inhibition (Bacteria [1]): 90 to 95% | fold change (FC) (Bacteria [2]): 2 to 4 | inhibition (Bacteria [3]): inactive | Stability [11]: Stable | inhibition (Bacteria [4]): inactive | MIC (Escherichia coli): 4 mg/L | Drug metabolism [13]: Metabolite_Detected | IC50 [5]: 0.37 µM | MIC (Bacteria [6]): 8 mg/L

SMILES: CSCC[C@H](NC(=O)c1cccc(Br)c1)C(=O)SCC(=O)O
inhibition (Bacteria [1]): 90 to 95% | fold change (FC) (Bacteria [2]): 2 to 4 | inhibition (Bacteria [3]): inactive | inhibition (Bacteria [4]): inactive | MIC (Escherichia coli): 4 mg/L | IC50 [5]: 1.2 µM | MIC (Bacteria [6]): 16 mg/L

More lines, main results first:

inhibition (Bacteria [1]): 90 to 95% | fold change (FC) (Bacteria [2]): 2 to 4 | inhibition (Bacteria [3]): inactive | inhibition (Bacteria [4]): inactive | MIC (Escherichia coli): 4 mg/L | IC50 [5]: 0.88 µM | MIC (Bacteria [6]): 16 mg/L
SMILES: O=C(O)CSC(=O)[C@H](Cc1c[nH]c2ccccc12)NC(=O)c1ccc(Br)cc1

TdeltaS (Bacteria [10]): -40.2 kJ/mol | inhibition (Bacteria [1]): 90 to 95% | fold change (FC) (Bacteria [2]): 2 to 4 | inhibition (Bacteria [3]): inactive | Stability [11]: Stable | inhibition (Bacteria [4]): inactive | MIC (Escherichia coli): 4 mg/L | deltaH (Bacteria [12]): -70.2 kJ/mol | Drug metabolism [13]: Metabolite_Detected | IC50 [5]: 0.17 µM | deltaG (Bacteria [14]): -30 kJ/mol | MIC (Bacteria [6]): 8 mg/L
SMILES: CSCC[C@H](NC(=O)c1ccc([N+](=O)[O-])cc1)C(=O)SCC(=O)O
Activity (L929): Non-Toxic | Kd [15]: 5.5 µM

inhibition (Bacteria [1]): 90 to 95% | fold change (FC) (Bacteria [2]): 2 to 4 | inhibition (Bacteria [3]): inactive | inhibition (Bacteria [4]): inactive | MIC (Escherichia coli): 4 mg/L | IC50 [5]: 0.19 µM | MIC (Bacteria [6]): 8 mg/L
SMILES: O=C(O)CSC(=O)[C@H](Cc1c[nH]c2ccccc12)NC(=O)c1ccc(Cl)cc1

inhibition (Bacteria [1]): 90 to 95% | fold change (FC) (Bacteria [2]): 2 to 4 | inhibition (Bacteria [3]): inactive | inhibition (Bacteria [4]): inactive | MIC (Escherichia coli): 4 mg/L | IC50 [5]: 1.03 µM | MIC (Bacteria [6]): 16 mg/L
SMILES: O=C(O)CSC(=O)[C@H](Cc1c[nH]c2ccccc12)NC(=O)c1ccc(C(F)(F)F)cc1

Activity (Bacteria [8]): Active
SMILES: O=C(O)CS

TdeltaS (Bacteria [10]): -91.3 kJ/mol | inhibition (Bacteria [1]): 90 to 95% | fold change (FC) (Bacteria [2]): 2 to 4 | inhibition (Bacteria [3]): inactive | Stability [11]: Stable | inhibition (Bacteria [4]): inactive | MIC (Escherichia coli): 4 mg/L | deltaH (Bacteria [12]): -118 kJ/mol | Drug metabolism [13]: Metabolite_Detected | IC50 [5]: 0.94 µM | deltaG (Bacteria [14]): -26.9 kJ/mol | Retention_time [9]: 4.5 min | Activity (Bacteria [16]): Active | MIC (Bacteria [6]): 16 mg/L
SMILES: CSCC[C@H](NC(=O)c1ccc(Cl)cc1)C(=O)SCC(=O)O
Activity (L929): Non-Toxic | Kd [15]: 19.7 µM

— ChEMBL document CHEMBL4257510, “Mercaptoacetate thioesters and their hydrolysate mercaptoacetic acids jointly inhibit metallo-β-lactamase L1” (Medchemcomm, 2018)
